In PubChem BioAssay AID624466 (The Scripps Research Institute Molecular Screening Center, 2012):
Among all 360,000 compounds or so, about 5,400 (1.5%) were called active.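 The calls were made as follows: active = inhibition above a per-plate cutoff, the mean inhibition of test compounds on that plate plus 3 SD (cut at about 49% in these data); inactive = the rest.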 The list comes from a sample in which actives are over-represented; it also holds similar structures and randomly drawn compounds.

biological target: Trace amine-associated receptor 1 (Homo sapiens) (UniProt Q96RJ0); assay: blockers of beta-PEA-driven TAAR1 calcium signal – Fluo-8 calcium fluorescence, CHO RD-HGA16 cells, primary screen (AID 624466); conditions: CHO RD-HGA16 TAAR1, Fluo-8 calcium fluorescence, antagonist; at 3 µM; active compounds read high;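 also: 0% = DMSO plus EC80 beta-PEA response and 100% = DMSO alone without agonist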
Procedure, shortened: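 Material: RD-HGA16 CHO cells with stable hTAAR1 and Gα16; Dosing: single nominal final test compound concentration of 3 µM; Schedule: seeding 17-24 h prior, 75-min 37 °C, 30-min RT dye loading; Detection: kinetic Fluo-8 calcium fluorescence measurement; Measure: % inhibition from peak post-agonist over basal fluorescence ratio; Benchmarks: vehicle and agonist controls.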

Trace amine-associated receptor 1 (Homo sapiens), sequence (Q96RJ0 whole entry, looked up): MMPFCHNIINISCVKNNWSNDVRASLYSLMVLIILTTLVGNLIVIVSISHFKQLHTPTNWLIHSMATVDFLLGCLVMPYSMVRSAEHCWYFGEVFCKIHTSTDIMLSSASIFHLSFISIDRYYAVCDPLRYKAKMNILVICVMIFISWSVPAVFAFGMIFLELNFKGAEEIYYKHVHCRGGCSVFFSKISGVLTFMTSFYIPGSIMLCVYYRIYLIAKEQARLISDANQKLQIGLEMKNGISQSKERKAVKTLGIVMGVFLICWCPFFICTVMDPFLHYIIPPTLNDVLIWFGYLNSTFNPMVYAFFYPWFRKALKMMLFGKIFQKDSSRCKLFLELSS

inhibition, inactive:
COc1ccccc1CNC(=O)c1ccc(CS(=O)(=O)c2ccccc2)o1 26.5%
CCOC(=O)CCCNC(=O)COC(=O)c1cc(Br)c(Br)s1 -4.99%
Cc1ccc2cc(C)c(N3CCC(C)CC3)nc2c1 -22.1%
COc1ccc(Cl)cc1NC(=O)CN(C)C(=O)c1cn(-c2ccccc2)nc1-c1cccs1 12.7%
COc1ccccc1N1CCN(C(=O)c2ccc(NC3=NC4CS(=O)(=O)CC4S3)cc2)CC1 (stereo not given) -7.44%
CCn1ccnc1CN(C)C(=O)c1ccc2nc(Cc3ccc(OC)cc3)oc2c1 9.63%
O=C(COC(=O)COc1ccccc1F)Nc1cccc(S(=O)(=O)N2CCCCC2)c1 -6.77%
O=C(O)C1CCCN1S(=O)(=O)c1ccc(Br)cc1 (stereo not given) -6.42%
Cc1ccnc(N2C(=O)c3ccccc3C2Nc2ccc3c(c2)OCCO3)c1 (stereo not given) -4.03%
O=C(CSc1nc(-c2ccco2)cc(C(F)(F)F)n1)N1CCc2ccccc2C1 -4.26%
CCOC(=O)C1=C(C(=O)OCC)C2N(Cc3ccc(C#N)cc3)c3ccccc3[C@@]23C[C@@H](C(=O)OC)N(S(=O)(=O)c2ccc(F)cc2)C3=N1 (stereo not given in full) -16.3%
Cc1ccc(-c2nn(-c3ccccc3)cc2C(=O)NCCCN2CCCC2=O)cc1 -7.1%
Cc1ccccc1N/C(SCc1ccc(Cl)cc1)=C(/C#N)C(N)=O -9.21%
O=C(COC(=O)c1ccc(S(=O)(=O)N2CCc3ccccc3C2)cc1)NC(=O)NCc1ccco1 0.28%
Cc1ccc2c(c1)N(CC(=O)NCCCN1CCCCC1)C(=O)c1cccnc1O2 -18.1%
O=C(COc1ccc(Cl)cc1)NC(=S)Nc1ccccc1N1CCOCC1 -2.14%
CN(C(=O)COC(=O)CCCc1c[nH]c2ccccc12)c1c(N)n(Cc2ccccc2)c(=O)[nH]c1=O 2.09%
COC(=O)c1ccc2nc(-c3ccccc3)c(Cc3ccc(OC)cc3C)n2c1 3.43%
Cc1cccc(C)c1NC(=O)COC(=O)c1c(C)nn(-c2ccccc2)c1C -6.4%
CC(=O)Nc1cccc(OCC(=O)/C=C2\N(C)c3ccccc3C2(C)C)c1 32.4%
COc1cc(OC)nc(N/N=C(\c2ccccc2)c2ccncc2)n1 5.98%
COc1ccc2sc(-c3ccc(S(C)(=O)=O)cc3)c(C#Cc3cncn3C)c2c1 47.9%
C=CCN1C(=O)N(Cc2ccccc2)c2ccccc2S1(=O)=O -0.33%
Oc1ccccc1N1CCN(C(=S)NCc2ccccc2)CC1 3.27%
Cc1ccc(NC(=O)C(=O)NCc2ccc(/C=N/NC(=O)c3c(C)nc4cc(C)ccn34)o2)cc1 -9.86%
Cc1c(Cl)cnc(NC(=O)COC(=O)c2ccc(S(=O)(=O)NCc3ccco3)cc2)c1Cl -10.1%
Cc1cc(C)c(SCCc2ccncc2)c(C)c1 11.4%
Fc1ccccc1/C=N/Nc1cc(N2CCCCC2)ncn1 -0.85%
COC(=O)c1cc2c(c3c4cc(F)ccc4n(S(=O)(=O)c4ccccc4)c13)C(=O)N(Cc1ccccc1OC)C2 -0.96%
Cc1ccccc1NC(=O)Cc1nc(COC(=O)CNC(=O)c2ccc(Cl)cc2Cl)cs1 -26.5%
COc1cc(NC(=O)c2cc(-c3ccc(F)cc3OC(C)C)n[nH]2)cc(OC)c1OC 47.6%
CCC(=O)N1Cc2cc(C(=O)NCc3cccc(F)c3)nc(-c3cccc(C4=CCCC4)c3)c2[C@H]1CCO -2.34%
O=C(NNC(=O)c1ccccc1O)c1ccccc1O -13.5%
Cc1ccc(-c2c(N)nc3ncccn23)cc1 -8.72%
Nc1ncnc2c1ncn2[C@@H]1O[C@H](C(=O)N[C@@H](CCc2ccccc2)C(=O)N2CCCN(Cc3cccs3)CC2)[C@@H](O)[C@H]1O 3.27%
O=S(=O)(NCc1ccco1)c1cnc(Cl)c(Cl)c1 -4.49%
O=C(NN=Cc1ccc2c(c1)CCC2)c1ccccc1O 10.7%
CCc1ccc(NC(=O)Nc2ccncc2)cc1 6.77%
Cc1cccc(C)c1NC(=O)CNC(=O)Cc1ccc(Br)cc1 -2.34%
Cc1ccc2cc(C)c(N3CCN(c4ccc(F)cc4)CC3)nc2c1 -19.1%
CN(CC(=O)NCc1ccc(Cl)cc1)S(=O)(=O)c1cccs1 -2.12%
CC(C)c1cccc(-c2csc(C(O)c3ccccc3)n2)c1 (stereo not given) 17.5%
CC(=O)Nc1ccc(NC(=O)C(C)OC(=O)c2ccccc2C(=O)c2ccc(Cl)c([N+](=O)[O-])c2)cc1 (stereo not given) 13.5%
O=C(c1ccc(O)cc1)c1ccc(C(=O)O)c(C(=O)O)c1 17.8%
COc1ccc(CCNC(=O)C2CCCN(S(=O)(=O)c3ccc(OC)cc3)C2)cc1 (stereo not given) 5.88%

inhibition, active:
CC(=O)N1CCCc2cc(S(=O)(=O)N3CCCC(C(=O)N4CCN(c5cccc(Cl)c5)CC4)C3)ccc21 (stereo not given) 83.6%
O=C(CCc1ccccc1)Nc1cccc(-c2nnc(-c3ccco3)o2)c1 56.8%
CCCCNc1c(-c2cccc(Sc3ccc(OC)cc3)c2)nc2ccccn12 87.9%
CCN=C1SC(CC(=O)Nc2ccc(C)cc2)C(=O)N1CC (stereo not given) 57.5%
CCOc1ccc(Nc2nc(Cl)nc(N3CCN(c4ccc(OC)cc4)CC3)n2)cc1 56.5%
COc1ccc(S(=O)(=O)N(CC(=O)NCc2ccco2)c2ccc(F)cc2)cc1 57.5%
Cc1cc(C(C)(C)C)oc1C(=O)N(CC(=O)NC1CCCC1)Cc1ccc(Cl)cc1 56.4%
Cc1nc(N2CCN(c3ccccn3)CC2)c2c(C)c(C(=O)Nc3ccc(F)cc3)sc2n1 58%
Clc1ccc(Nc2ncnc3c2nnn3Cc2ccccc2)cc1 59.2%
Cc1ccc(C)c(N2CCN(C(=O)CCCCCn3c(=S)[nH]c4ccc(N5CCOCC5)cc4c3=O)CC2)c1 75%
